≈ marks a conversion by molar mass, not a printed value.
How the values were obtained:
Staphylococcus aureus [1] = experiment: Antibacterial activity against rifampicin resistant Staphylococcus aureus harboring RpoBH481Y mutant assessed as inhibition of bacterial growth; format: functional
Staphylococcus aureus [2] = experiment: Antibacterial activity against wild type Staphylococcus aureus assessed as inhibition of bacterial growth; format: functional
Staphylococcus aureus [3] = experiment: Antibacterial activity against ciprofloxacin resistant Staphylococcus aureus harboring ParCS80F and GyrAS84L double mutant assessed as inhibition of bacterial growth; format: functional
Staphylococcus aureus [4] = experiment: Antibacterial activity against Staphylococcus aureus harboring RpoBH481Y/ParCS80F/GyrAS84L triple mutant assessed as inhibition of bacterial growth; format: functional
Escherichia coli = experiment: Antibacterial activity against Escherichia coli assessed as inhibition of bacterial growth; format: functional
In short: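 Run in duplicate, with the same result obtained in each trial.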

HEK293 = experiment: Cytotoxicity against HEK293 cells; format: toxicity, cell-based, Homo sapiens

Row | SMILES | MIC (Staphylococcus aureus [1]) [mg/L] | MIC (Staphylococcus aureus [2]) [mg/L] | MIC (Staphylococcus aureus [3]) [mg/L] | MIC (Staphylococcus aureus [4]) [mg/L] | MIC (Escherichia coli) [mg/L] | IC50 (HEK293) [mg/L]
1 | CC(=O)O[C@H]1[C@H](C)[C@H](O)[C@H](C)[C@@H](O)[C@@H](C(C)OC(=O)C(C)(C)CC(=O)O)/C=C/C=C(/C)C(=O)Nc2c3oc4cc(NCCCCCCCCC(=O)N5Cc6cc(-c7ccc8c(=O)c(C(=O)O)cn(C9CC9)c8c7OC(F)F)ccc6[C@H]5C)cc(O)c4nc-3c3c4c(c(C)c(O)c3c2=O)O[C@](C)(O/C=C/[C@H](O[C@H]2C[C@@H]3OCO[C@@H]3[C@@H](C)O2)[C@H]1C)C4=O (stereo not given in full) | 8 (≈ 4.8 µM) | 4 (≈ 2.4 µM) | 4 (≈ 2.4 µM) | > 64 | > 64 | > 64
2 | CC(=O)O[C@H]1[C@H](C)[C@H](O)[C@H](C)[C@@H](O)[C@@H](C(C)OC(=O)C(C)(C)CC(=O)O)/C=C/C=C(/C)C(=O)Nc2c3oc4cc(NCCCCCC(=O)N5Cc6cc(-c7ccc8c(=O)c(C(=O)O)cn(C9CC9)c8c7OC(F)F)ccc6[C@H]5C)cc(O)c4nc-3c3c4c(c(C)c(O)c3c2=O)O[C@](C)(O/C=C/[C@H](O[C@H]2C[C@@H]3OCO[C@@H]3[C@@H](C)O2)[C@H]1C)C4=O (stereo not given in full) | 4 (≈ 2.46 µM) | 1 (≈ 0.615 µM) | 2 (≈ 1.23 µM) | > 64 | > 64 | > 64
3 | CC(=O)O[C@H]1[C@H](C)[C@H](O)[C@H](C)[C@@H](O)[C@@H](C(C)OC(=O)C(C)(C)CC(=O)O)/C=C/C=C(/C)C(=O)Nc2c3oc4cc(NCCCN5Cc6cc(-c7ccc8c(=O)c(C(=O)O)cn(C9CC9)c8c7OC(F)F)ccc6[C@H]5C)cc(O)c4nc-3c3c4c(c(C)c(O)c3c2=O)O[C@](C)(O/C=C/[C@H](O[C@H]2C[C@@H]3OCO[C@@H]3[C@@H](C)O2)[C@H]1C)C4=O (stereo not given in full) | 8 (≈ 5.1 µM) | 4 (≈ 2.55 µM) | 16 (≈ 10.2 µM) | > 64 | > 64 | > 64
4 | CC(=O)O[C@H]1[C@H](C)[C@H](O)[C@H](C)[C@@H](O)[C@@H](C(C)OC(=O)C(C)(C)CC(=O)O)/C=C/C=C(/C)C(=O)Nc2c3oc4cc(NCCCN5CCN(c6cc7c(cc6F)c(=O)c(C(=O)O)cn7C6CC6)CC5)cc(O)c4nc-3c3c4c(c(C)c(O)c3c2=O)O[C@](C)(O/C=C/[C@H](O[C@H]2C[C@@H]3OCO[C@@H]3[C@@H](C)O2)[C@H]1C)C4=O (stereo not given in full) | 8 (≈ 5.43 µM) | 4 (≈ 2.71 µM) | 4 (≈ 2.71 µM) | > 64 | 16 (≈ 10.9 µM) | 44 (≈ 29.9 µM)
5 | CC(=O)O[C@H]1[C@H](C)[C@H](O)[C@H](C)[C@@H](O)[C@@H](C(C)OC(=O)C(C)(C)CC(=O)O)/C=C/C=C(/C)C(=O)Nc2c3oc4cc(NCCCNC5(c6c(F)cc7c(=O)c(C(=O)O)cn8c7c6OC[C@@H]8C)CC5)cc(O)c4nc-3c3c4c(c(C)c(O)c3c2=O)O[C@](C)(O/C=C/[C@H](O[C@H]2C[C@@H]3OCO[C@@H]3[C@@H](C)O2)[C@H]1C)C4=O (stereo not given in full) | > 64 | 4 (≈ 2.74 µM) | 4 (≈ 2.74 µM) | > 64 | 64 (≈ 43.8 µM) | > 64
6 | CC(=O)O[C@H]1[C@H](C)[C@H](O)[C@H](C)[C@@H](O)[C@@H](C(C)OC(=O)C(C)(C)CC(=O)O)/C=C/C=C(/C)C(=O)Nc2c3oc4cc(N5CCCn6nc(C(=O)N7Cc8cc(-c9ccc%10c(=O)c(C(=O)O)cn(C%11CC%11)c%10c9OC(F)F)ccc8[C@H]7C)cc6C5)cc(O)c4nc-3c3c4c(c(C)c(O)c3c2=O)O[C@](C)(O/C=C/[C@H](O[C@H]2C[C@@H]3OCO[C@@H]3[C@@H](C)O2)[C@H]1C)C4=O (stereo not given in full) | > 64 | 16 (≈ 9.55 µM) | 16 (≈ 9.55 µM) | > 64 | > 64 | > 64
7 | COc1c(N2CCCC(N(C)CCCNc3cc(O)c4nc5c6c7c8c(C)c(O)c6c(=O)c(c-5oc4c3)NC(=O)/C(C)=C\C=C\[C@H](C(C)OC(=O)C(C)(C)CC(=O)O)[C@H](O)[C@@H](C)[C@@H](O)[C@@H](C)[C@H](OC(C)=O)[C@H](C)[C@@H](O[C@H]3C[C@@H]4OCO[C@@H]4[C@@H](C)O3)/C=C/O[C@@](C)(O8)C7=O)C2)c(F)cc2c(=O)c(C(=O)O)cn(C3CC3)c12 (stereo not given in full) | 16 (≈ 10.4 µM) | 8 (≈ 5.22 µM) | 8 (≈ 5.22 µM) | > 64 | > 64 | > 64
8 | CC(=O)O[C@H]1[C@H](C)[C@H](O)[C@H](C)[C@@H](O)[C@@H](C(C)OC(=O)C(C)(C)CC(=O)O)/C=C/C=C(/C)C(=O)Nc2c3oc4cc(N5CCC(CCCC(=O)N6Cc7cc(-c8ccc9c(=O)c(C(=O)O)cn(C%10CC%10)c9c8OC(F)F)ccc7[C@H]6C)CC5)cc(O)c4nc-3c3c4c(c(C)c(O)c3c2=O)O[C@](C)(O/C=C/[C@H](O[C@H]2C[C@@H]3OCO[C@@H]3[C@@H](C)O2)[C@H]1C)C4=O (stereo not given in full) | > 64 | 64 (≈ 38.4 µM) | 64 (≈ 38.4 µM) | > 64 | > 64 | > 64
9 | COc1c(N2C[C@@H]3CCCN(CCCNc4cc(O)c5nc6c7c8c9c(C)c(O)c7c(=O)c(c-6oc5c4)NC(=O)/C(C)=C\C=C\[C@H](C(C)OC(=O)C(C)(C)CC(=O)O)[C@H](O)[C@@H](C)[C@@H](O)[C@@H](C)[C@H](OC(C)=O)[C@H](C)[C@@H](O[C@H]4C[C@@H]5OCO[C@@H]5[C@@H](C)O4)/C=C/O[C@@](C)(O9)C8=O)[C@@H]3C2)c(F)cc2c(=O)c(C(=O)O)cn(C3CC3)c12 (stereo not given in full) | 16 (≈ 10.4 µM) | 1 (≈ 0.648 µM) | 1 (≈ 0.648 µM) | > 64 | > 64 | 38 (≈ 24.6 µM)
10 | COc1c(N2C[C@@H]3CCCN(c4cc(O)c5nc6c7c8c9c(C)c(O)c7c(=O)c(c-6oc5c4)NC(=O)/C(C)=C\C=C\[C@H](C(C)OC(=O)C(C)(C)CC(=O)O)[C@H](O)[C@@H](C)[C@@H](O)[C@@H](C)[C@H](OC(C)=O)[C@H](C)[C@@H](O[C@H]4C[C@@H]5OCO[C@@H]5[C@@H](C)O4)/C=C/O[C@@](C)(O9)C8=O)[C@@H]3C2)c(F)cc2c(=O)c(C(=O)O)cn(C3CC3)c12 (stereo not given in full) | 8 (≈ 5.38 µM) | 0.5 (≈ 0.336 µM) | 0.5 (≈ 0.336 µM) | > 64 | 32 (≈ 21.5 µM) | > 64
